Redox H2O2 prof: compounds producing H2O2 with reducing agent – biochemical, NIH compound library profiling, artefact control for MLSCN library redox annotation, primary screen. DTT-dependent redox cycling H2O2, phenol red/HRP absorbance; 100% = 100 µM peroxide control, 0% = buffer. activation, % at 10 µM. 0.03% of 200,000 active. AID 878;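 active means activation of at least 50% relative to the plate's high and low controls in the primary single-dose screen; inactive means activation below 50%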;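 further: compound incubated with DTT at 0.8 mM final as the reducing agent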
T cruzi repl: blocks replication of Trypanosoma cruzi; T. cruzi beta-gal in NIH3T3, luminescence, 90 h; inhibition, % (test concentration not listed); 1.4% of 300,000 active;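 active means mean inhibition across valid replicates above about 55%, limit read from the data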;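 further: signal also drops with host cell toxicity which is not excluded here; 0% = plate median of DMSO wells and 100% = zero luminescence signal; higher percent means less beta-gal luminescence so fewer parasites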
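System: mouse NIH/3T3 fibroblasts infected with β-gal-expressing T. cruzi Tulahuen C4 / Input: NIH/3T3 cells, 5,000 per well / Buffer or medium: Low-serum DMEM with 2% FBS / Probe or stimulus: 5000 reporter trypomastigotes per well / Schedule: ≥90 h infection period, 3 h prior cell attachment / Measured by: GalScreen luminescence, 60 min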
MPTP block: inhibitors of mitochondrial permeability transition pore; isolated mouse mitochondria, Ca2+ swelling absorbance, 30 min; inhibition, % at 10 µM; 1.4% of 360,000 active; AID 602449;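 active means inhibition of 50% or more, scaled per plate between neutral and stimulator controls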;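 further: 0% = DMSO wells given calcium and 100% = 1 mM EGTA wells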
Lmaj promast: Leishmania major promastigote growth inhibition. inhibition, % at 10 µM. 9% of 200,000 active. Leishmania major promastigotes, resazurin fluorescence viability. AID 1063; in the data active means inhibition above about 50%;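 further: promastigotes grown with compound for 44 hours at 28 °C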
Lipid droplet: modulators of hepatic lipid droplet formation; 0.4% of 240,000 active; AML12 mouse hepatocytes, oleate lipid droplets, BODIPY imaging; AID 1656; inhibition, % at 6.5 µM;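 active means lipid droplet intensity inhibited by at least 50%, with more than 500 cells counted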
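System: AML12 hepatocytes (mouse). Probe or stimulus: oleic acid at 100 µM to induce lipid droplet formation. Times: overnight treatment with compound plus oleate. Detection: Image-based BODIPY and DAPI two-channel analysis. Evaluation: percent inhibition of filter-corrected integrated lipid droplet intensity per well.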
The depositor's hits bear a star; nt = no result given. Shown is part of a subset that was picked to be rich in hits.

SMILES	Redox H2O2 prof	T cruzi repl	MPTP block	Lmaj promast	Lipid droplet
COc1cc(NC(=O)CNC(c2ccccc2)c2ccccc2)cc(OC)c1OC	nt	7	0	nt	-22
C=CCc1cc(C=O)cc(OC)c1OCc1ccc(Cl)cc1	2	16	6	19	nt
Cc1cccc(C)c1N(CC(=O)NCc1ccc(F)cc1)C(=O)c1csnn1	-1	9	0	-5	2
CCCn1c2ccccc2c2cnn(CC(=O)NCCCN3C(C)CCCC3C)c(=O)c21 (centres undefined)	nt	7	-1	nt	0
CCOC(=O)c1cc2c(=O)n3ccccc3nc2n(C(C)C)c1=NC(=O)c1ccncc1	-1	9	-1	52*	nt
CN(C)CCCN(Cc1ccccc1)C(=S)Nc1ccc(SC(F)F)cc1	-2	-5	4	100*	16
O=C(/C=C/c1ccccc1[N+](=O)[O-])N1CCCCC1	-1	-4	2	6	8
CCOc1ccccc1N1CC(C(=O)N(CC)CC(=O)Nc2ccc3c(c2)OCCO3)CC1=O (centres undefined)	nt	-1	0	nt	nt
CC1CC(O)(Cc2ccccc2)C(C)CN1C (centres undefined)	0	-20	0	-6	-2
CNS(=O)(=O)c1cnccc1N1CCN(C)CC1	0	-39	0	1	0
O=C1C2C3CCC(C3)C2C(=O)N1Cc1ccccc1 (centres undefined)	0	-30	0	57*	7
NS(=O)(=O)c1ccc(CCNCc2cc(Cl)ccc2OCc2ccccc2)cc1	nt	-9	16	nt	nt
CCNc1nc(NCC)nc(SCCOC(=O)c2ccccc2)n1	0	10	0	55*	20
Cc1[nH]c2ccccc2c1C(c1ccncc1)N1CCCCC1 (centres undefined)	-1	28	-7	41	-5
CC(C(=O)Nc1ccc([N+](=O)[O-])cc1)N1CCN(C/C=C/c2ccccc2)CC1 (centres undefined)	0	17	-1	82*	-6
O=C(/C=C/c1ccnc2ccccc12)c1cccs1	1	6	-2	100*	10
CC(C)(C)CC(C)(C)NC(=S)N1CCN(Cc2ccc3c(c2)OCO3)CC1	-1	-4	-4	82*	2
CCOC(=O)c1ccc(NC(=S)Nc2ccccc2N)cc1	nt	10	nt	nt	nt
O=C(CCNc1ccc(Cc2ccncc2)cc1)c1cccc([N+](=O)[O-])c1	10	25	1	95*	-7
N#Cc1ccc(C(=O)NNC(=O)c2cccc(S(=O)(=O)N3CCOCC3)c2)cc1	nt	nt	0	nt	nt
CCN(c1ccccc1)S(=O)(=O)c1ccc(OC)c(NC(=O)c2cccs2)c1	-1	32	0	96*	-10
CCCCNC(=O)c1cc2c(=O)n3cccc(C)c3nc2n(Cc2ccccc2)c1=N	-1	60*	6	33	nt
Cc1ccsc1C(=O)N1CCc2ccccc2C1	nt	7	2	nt	-8
COc1cc(-c2cc(-c3ccccc3)nc(SCC(=O)Nc3nccs3)c2C#N)cc(OC)c1OC	-6	55*	1	-3	nt
CN(C)c1ccc(/C=C(/C(=O)c2ccc(Cl)cc2Cl)n2cncn2)cc1	-1	39	-8	51*	-1
SMILES	Redox H2O2 prof	T cruzi repl	MPTP block	Lmaj promast	Lipid droplet
Cc1ccccc1NC(=O)c1nc(S(C)(=O)=O)ncc1Cl	nt	46	1	nt	-5
O=C(NCC(=O)N1CCN(c2ccccc2F)CC1)c1ccc(Br)o1	nt	-15	0	nt	nt
CCOC(=O)C1CCCN(C(=S)Nc2cccc(Cl)c2C)C1 (centres undefined)	0	-13	-9	-1	-25
CN=C(Nc1ccc(C(=O)OC)s1)c1ccc(Cl)cc1	0	0	-4	2	-22
CCN1C=C(C(=O)OC)C(c2cccc(C)c2)C(C(=O)OC)=C1	-2	6	-2	-3	nt
NC(=O)CC(NC(=O)Cc1cccc2ccccc12)c1ccc(N2CCCCCCC2)c([N+](=O)[O-])c1 (centres undefined)	nt	22	1	nt	nt
CCn1cc(C(=O)NCCCN2CCCC(C)C2)c(=O)c2cc(S(=O)(=O)N3CCc4ccccc4C3)ccc21 (centres undefined)	1	27	-5	100*	-8
Cc1ccc(S(=O)(=O)/N=C(\CN2CCOCC2)N2CCCC2)cc1	0	5	-1	3	nt
CCOC(=O)c1c(C)oc2c1c(C=NCc1ccccn1)c(O)c1ccccc12	-2	nt	2	98*	-3
COC(=O)C(CC(=O)c1cccc(OC)c1)c1ccc(F)cc1 (centres undefined)	6	6	1	-3	-4
CCCOc1ccc(CNC(=O)C2CCN(C(=O)N3CCOc4ccccc43)CC2)cc1	nt	5	-1	nt	-5
Cc1cccc(-c2cc3nc4c(c(N5CCC6(CC5)OCCO6)n3n2)CCCC4)c1	-3	nt	2	65*	nt
OCc1ccc(O)c2ncccc12	2	48	-2	100*	nt
Cc1ccc(C(=O)CSc2nsc(C)c2C#N)cc1	2	-7	1	-6	-5
NC(=O)c1ccccc1NC(=O)Nc1cccc(Cl)c1Cl	-1	-27	-1	65*	3
O=C(NC(=S)NNC(=O)c1cc2ccccc2cc1O)c1ccco1	-1	1	2	76*	16
COc1cccc(-c2nnc(NC(=O)c3ccc4ncsc4c3)o2)c1	-1	19	-2	82*	-14
CC(=O)Nc1ccc(NS(=O)(=O)c2c(Cl)cccc2Cl)cc1	nt	0	1	nt	-18
CC(=O)n1cc([C@@H]2C=C(C(=O)N3CCN(Cc4ccccc4)CC3)O[C@H](OCc3ccc(CO)cc3)C2)c2ccccc21	-1	35	1	97*	-10
Cc1cc(C)c(OCCOCCN2CCCC2)c(C)c1	nt	22	0	nt	nt
CCC(=O)Nc1cccc(C(=O)/C=C/c2ccccc2)c1	-3	-10	3	100*	nt
COc1ccc(CC2(C)OC(c3ccccc3)=NN2C(C)=O)cc1 (centres undefined)	0	-6	-3	53*	7
CC1=CC(=O)C=C(C)C1=NOC(=O)c1cccc([N+](=O)[O-])c1	0	15	1	84*	16
CC1=C(C(=O)Nc2ccccc2)C(c2ccc(C)o2)n2c(s/c(=C/c3ccccc3)c2=O)=N1 (centres undefined)	0	28	-2	95*	2
O=C(CCl)N1c2ccccc2OCC1c1ccccc1 (centres undefined)	0	3	0	57*	-1
O=C(Cc1nc2ccccc2[nH]1)c1ccc(Br)cc1	0	38	5	96*	1
O=C1NC(Cc2c[nH]c3ccccc23)C(=O)N1CCOc1ccccc1 (centres undefined)	-4	5	0	96*	-82

Bioassay records as filed in PubChem.
